Measurements: ChEMBL document CHEMBL4017491, “Phthalazino[1,2-b]quinazolinones as p53 Activators: Cell Cycle Arrest, Apoptotic Response and Bak-Bcl-xl Complex Reorganization in Bladder Cancer Cells” (J Med Chem, 2017)
The source made the active and inactive calls. The calls are words filed in the database; no cut-off is given here.

What was measured:
T-24 [1] = test: Cell cycle arrest in human T24 cells assessed as accumulation at sub-G1 phase at 1 to 10 uM after 48 hrs by propidium iodide staining based FACS analysis; assay type: functional
In short: (§1)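 Cells treated with 1−10 μM for 48 h, trypsinized, and fixed in 70% ethanol. Stained with 50 μg/mL propidium iodide and phase distribution analyzed by flow cytometry. Mean ± SD from three independent measurements.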

J82 = test: Cell cycle arrest in human J82 cells assessed as accumulation at G2 phase at 10 uM after 48 hrs by propidium iodide staining based FACS analysis (reference value: 10.92 %); assay type: functional; in short: as §1
[2] = target: Cellular tumor antigen p53 (Homo sapiens) (UniProt P04637); test: Activation of p53 in human T24 cells assessed as p53 phosphorylation after 24 hrs by Western blot analysis; assay type: cell-based
Sequence of Cellular tumor antigen p53 (Homo sapiens) (P04637 whole entry, looked up): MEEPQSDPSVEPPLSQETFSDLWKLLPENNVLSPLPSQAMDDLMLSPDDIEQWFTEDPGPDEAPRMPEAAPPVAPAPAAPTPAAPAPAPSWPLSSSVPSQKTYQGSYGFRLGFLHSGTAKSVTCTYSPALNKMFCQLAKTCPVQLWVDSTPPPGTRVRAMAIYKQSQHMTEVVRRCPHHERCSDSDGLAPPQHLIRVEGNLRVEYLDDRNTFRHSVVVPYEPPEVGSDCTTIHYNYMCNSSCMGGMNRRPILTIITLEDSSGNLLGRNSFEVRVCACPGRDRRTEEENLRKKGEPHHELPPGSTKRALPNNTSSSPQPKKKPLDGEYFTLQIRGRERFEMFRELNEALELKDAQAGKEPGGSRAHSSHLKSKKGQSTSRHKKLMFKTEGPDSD
In short: (§2)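 T24 cells, 3 × 10^5 per well, grown to 85−95% confluence, then exposed to 0−10 μM for 24 h. Whole-cell extracts in sample buffer run on SDS-polyacrylamide gels and transferred to nitrocellulose. Blots probed with primary antibodies and AP-linked anti-rabbit IgG, detected by ECL. Blots stripped and reprobed for β-actin as loading control.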

PC-3 = test: Antiproliferative activity against p53 null human PC3 cells by MTT assay; assay type: functional, cell-based
In short: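 Cell lines cultured in RPMI 1640 with 10% FBS. Viability read by MTT (5 mg/mL, 4 h at 37 °C), with formazan dissolved in DMSO and absorbance taken at 490 nm. Viability (%) = A490 treated / A490 control × 100. IC50 taken from dose-response curves, from three independent experiments each run in triplicate.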

T-24 [3] = test: Cell cycle arrest in human T24 cells assessed as effect on cyclin D expression up to 10 uM after 24 hrs by Western blot analysis; assay type: functional, cell-based; in short: as §2
[4] = target: Cellular tumor antigen p53 (Homo sapiens) (UniProt P04637); test: Activation of p53 in human T24 cells assessed as increase in p21 protein expression after 24 hrs by Western blot analysis; assay type: cell-based
T-24 [5] = test: Induction of apoptosis in human T24 cells assessed as early apoptotic cells at 1 uM by Annexin V-FITC/propidium iodide based flow cytometric analysis (reference value: 1.79%); assay type: functional
T-24 [6] = test: Induction of apoptosis in human T24 cells assessed as increase in bax level up to 10 uM after 24 hrs by Western blot analysis; assay type: functional, cell-based
In short: (§3)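 T24 cells (3 × 10^5 per well) grown to 85–95% confluence, then exposed 24 h to 0–10 μM. Whole-cell extracts run on SDS-PAGE and blotted to nitrocellulose. Probed with the indicated antibodies and AP-linked anti-rabbit IgG, with ECL detection. Blots stripped and reprobed for β-actin as loading control.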

T-24 [7] = test: Induction of apoptosis in human T24 cells assessed as increase in […] level up to 10 uM after 24 hrs by Western blot analysis; assay type: functional, cell-based; in short: as §3
T-24 [8] = test: Induction of apoptosis in human T24 cells assessed as apoptotic inducing factor translocation from mitochondria to nucleus at 1 to 10 uM after 48 hrs by Hoechst 33258 staining based fluorescence confocal microscopic analysis; assay type: functional, cell-based
In short: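 T24 cells on glass slides, treated for 48 h. Fixed in 4% paraformaldehyde, permeabilised with 1% Triton X-100, nuclei stained with Hoechst 33258 (final 0.5 μg/mL). Imaged by confocal fluorescence microscopy.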

HepG2 = test: Antitumor activity against human HepG2 cells xenografted in BALB/C nude mouse assessed as tumor growth inhibition at 12 mg/kg, ip administered every 2 days for 16 days relative to control; assay type: functional; conditions: read-out: TGI
In short: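 Male BALB/c nude mice, 6 weeks old, given subcutaneous flank injections of 5 × 10^6 HepG2 cells. Mice with 80−200 mm3 tumors randomized, n = 6 per group, and dosed ip every other day with 6 or 12 mg/kg. Vehicle 5% DMSO in saline; HCPT 6 mg/kg as positive control. Tumor volume (lw²/2) and body weight measured three times weekly.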

T-24 [9] = test: Antitumor activity against human T24 cells xenografted in BALB/C nude mouse assessed as tumor growth inhibition at 6 mg/kg, ip administered every 2 days for 16 days relative to control; assay type: functional; conditions: T-24, ip, read-out: TGI
T-24 [10] = test: Antitumor activity against human T24 cells xenografted in BALB/C nude mouse assessed as tumor growth inhibition at 12 mg/kg, ip administered every 2 days for 16 days relative to control; assay type: functional; conditions: T-24, ip, read-out: TGI
T-24 [11] = test: Downregulation of Bak protein expression in human T24 cells at 10 uM after 24 hrs by Western blot method; assay type: functional, cell-based; in short: as §2
T-24 [12] = test: Induction of DNA damage in human T24 cells assessed as gammaH2AX level up to 10 uM by immunoblot analysis; assay type: functional, cell-based
T-24 [13] = test: Induction of membrane disruption in human T24 cells at 1 to 10 uM after 1 hr by propidium iodide staining based FACS analysis; assay type: functional, cell-based
In short: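 T24 cells exposed 1 h to 1–10 μM, then trypsinised and washed in PBS. Resuspended in 50 μg/mL propidium iodide in PBS and analysed immediately by flow cytometry with a 488 nm argon laser.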

T-24 [14] = test: Effect on cell cycle distribution in human T24 cells assessed as live cells at 1 uM after 1 hr by Annexin V-FITC/propidium iodide staining based FACS analysis (reference value: 98.3%); assay type: functional
T-24 [15] = test: Effect on cell cycle distribution in human T24 cells assessed as late apoptotic cells at 5 uM after 1 hr by Annexin V-FITC/propidium iodide staining based FACS analysis relative to control; assay type: functional
T-24 [16] = test: Effect on cell cycle distribution in human T24 cells assessed as late apoptotic cells at 10 uM after 1 hr by Annexin V-FITC/propidium iodide staining based FACS analysis relative to control; assay type: functional
[17] = target: Cellular tumor antigen p53 (Homo sapiens) (UniProt P04637); test: Activation of p53 in human T24 cells assessed as decrease in MDM2 protein level up to 10 uM after 24 hrs by Western blot analysis; assay type: cell-based; in short: as §2
T-24 [18] = test: Induction of apoptosis in human T24 cells assessed as live cells at 5 uM by Annexin V-FITC/propidium iodide based flow cytometric analysis (reference value: 89.5%); assay type: functional
T-24 [19] = test: Induction of apoptosis in human T24 cells assessed as early apoptotic cells at 5 uM by Annexin V-FITC/propidium iodide based flow cytometric analysis (reference value: 1.79%); assay type: functional
T-24 [20] = test: Induction of apoptosis in human T24 cells assessed as live cells at 10 uM by Annexin V-FITC/propidium iodide based flow cytometric analysis (reference value: 89.5%); assay type: functional
T-24 [21] = test: Induction of apoptosis in human T24 cells assessed as early apoptotic cells at 10 uM by Annexin V-FITC/propidium iodide based flow cytometric analysis (reference value: 1.79%); assay type: functional
T-24 [22] = test: Induction of apoptosis in human T24 cells assessed as necrotic cells at 10 uM by Annexin V-FITC/propidium iodide based flow cytometric analysis (reference value: 8.53%); assay type: functional
Mus musculus = test: Effect on p53 expression in BALB/C nude mouse xenografted with human T24 cells at 6 to 12 mg/kg, ip administered every 2 days for 16 days by immunoblot analysis

CN(C)CCNc1nn2c(=O)c3cc(Br)ccc3nc2c2ccccc12 was tested, and the Activity (T-24 [1]) was “Active”, the Activity (J82) was 23.67% and the Activity [2] was “Dose-dependent effect”. For the same compound, the Activity (PC-3) was “inactive”, the Activity (T-24 [3]) was “inactive” and the Activity [4] was “Dose-dependent effect”. For the same compound, the Activity (T-24 [5]) was 4.22%, the Activity (T-24 [6]) was “Active” and the Activity (T-24 [7]) was “Active”. For the same compound, the Activity (T-24 [8]) was “Active”, the inhibition in vivo at 12 mg/kg (HepG2) was 61.3% and the inhibition in vivo at 6 mg/kg (T-24 [9]) was 44.8%. For the same compound, the inhibition in vivo at 12 mg/kg (T-24 [10]) was 54.2%, the Activity (T-24 [11]) was “Active” and the Activity (T-24 [12]) was “inactive”. For the same compound, the Activity (T-24 [13]) was “inactive”, the Activity (T-24 [14]) was 93.5% and the Activity (T-24 [15]) was 0%. The Activity (T-24 [16]) was 0%, the Activity [17] was “Active” and the Activity (T-24 [18]) was 62.8%. For the same compound, the Activity (T-24 [19]) was 26.4%, the Activity (T-24 [20]) was 21.8% and the Activity (T-24 [21]) was 29.4%. For the same compound, the Activity (T-24 [22]) was 8.1% and the Activity (Mus musculus) was “inactive”.
